Bioassay records (PubChem BioAssay)
Rows were chosen to be rich in hits. Some 1.7% of all compounds tested hit in one or more screens of this group.
Rce1 inh: yeast Ras-converting enzyme inhibition. yeast membranes, quenched prenylated peptide cleavage fluorescence. calls only. 290,000 compounds, 0.27% hits;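 active = fall in fluorescence gain of 50% or more versus controls, with final raw signal at or below 3038400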;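 also: plate controls were neutral control wells for no effect and wells lacking membranes for full effect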
Target sequence (Q03530 whole entry, looked up): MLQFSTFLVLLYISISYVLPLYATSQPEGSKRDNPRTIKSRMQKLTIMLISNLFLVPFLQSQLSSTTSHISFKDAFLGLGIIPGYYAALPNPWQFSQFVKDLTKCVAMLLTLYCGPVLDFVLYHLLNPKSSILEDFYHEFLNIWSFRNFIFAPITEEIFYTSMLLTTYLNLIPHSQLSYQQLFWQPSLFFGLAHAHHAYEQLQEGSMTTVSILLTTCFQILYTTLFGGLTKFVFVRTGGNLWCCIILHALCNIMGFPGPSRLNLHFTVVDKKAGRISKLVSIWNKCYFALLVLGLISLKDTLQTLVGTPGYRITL
ARNT-TACC3 inh: disruptors of human ARNT/TACC3 interaction. inhibition, % at 9.99 µM. AlphaScreen His-ARNT PAS-B/GST-TACC3 binding, luminescence; TACC3 fragment carries E629A point mutation. 390,000 compounds, 0.66% hits. Q9Y6A5;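 active = mean inhibition of replicates at least 50% and at least half of replicates each reaching 50%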;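 also: 0% = complete ARNT plus TACC3 wells and 100% = ARNT alone without TACC3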
CAL PDZ FP-1: inhibitors of human CAL PDZ peptide binding | purified CAL PDZ, TMR-peptide fluorescence polarization, 1 h | inhibition, % at 20 µM | 330,000 compounds, 0.02% hits | Q9HD26;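 active = highest replicate inhibition of at least 40%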;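 also: plate controls were DMSO neutral control wells for no effect and unlabeled competitor peptide control wells for full effect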
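Material – purified CerCALP PDZ construct · Detection – FP readout, S and P plane fluorescence · Measure – percent inhibition from loss of millipolarization · Controls – unlabelled peptide for full inhibition, DMSO wells as neutral · Probe or stimulus – TMR-labelled reporter peptide T*-PRC34 bound in PDZ groove · Times – 1 h at RT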
CAL PDZ FP-2: CAL PDZ (human) peptide binding inhibition; Q9HD26; purified CAL PDZ, TMR-peptide fluorescence polarization, 1 h; inhibition, % at 24.9 µM; 300,000 compounds, 0.92% hits;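 active = mean inhibition of at least 30% with at least half of replicates also reaching 30%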;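 also: 0% = DMSO neutral control and 100% = excess unlabeled competitor peptide PRC23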
AI-2 QS modul: modulators of Vibrio harveyi AI-2 quorum sensing system | 300,000 compounds, 0.4% hits | AID 2094 | activity change, % at 7.5 µM | Vibrio harveyi JMH597 AI-2 luminescence/OD600 ratio, 9 h; stronger effect = lower value; strain lacks LuxN and CqsS sensors; 0 = neutral-control median; in the data active = activity change below about -75%, passing the limit was not always enough;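 also: luminescence divided by OD600 gain over 9 h not by final OD600 alone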
* hit, by the source's call; i = inactive; . = not tested or not shown; + = active, no number.

SMILES | Rce1 inh | ARNT-TACC3 inh | CAL PDZ FP-1 | CAL PDZ FP-2 | AI-2 QS modul
O=C(CCCn1c(=O)oc2ccccc21)N1CCc2ccccc2C1 | i | + | -1.2 | 2.5 | 13.8
COCCNC(=O)c1cn(CCOC)c(=O)c2c1c1ccccc1n2C | i | -6.5 | -1.7 | 49.0* | -5.8
CCN(CC(=O)Nc1c(F)cccc1F)C(=O)CSCC(=O)Nc1ccc(OC)cc1 | i | -3.5 | -0.5 | -2.1 | 37.3
COc1ccc2c(CC(=O)OCC(=O)Nc3cccc(S(N)(=O)=O)c3)coc2c1 | i | 22.6 | -0.7 | 50.5* | 5.9
CC(=O)Nc1ccc2nc(NC(=O)c3ccco3)sc2c1 | i | 32.8 | -9.8 | -3.1 | 16.5
CCCNC(=O)c1cc(-c2ccc(Br)cc2)on1 | i | 0.9 | -1.7 | 32.6* | 15.4
O=C(CCc1ccccc1)Nc1ccc(S(=O)(=O)N2CCOCC2)cc1 | i | -3.2 | 0.0 | -5.0 | 22.7
CC(C)(C)c1ccc(C(=O)Nc2ccc(N3CCOCC3)cc2)cc1 | i | 1.4 | -3.2 | -0.7 | 51.1
O=S(=O)(Cc1ccccc1)N=Nc1c(O)[nH]c2ccc(Br)cc12 | i | 3.4 | -0.3 | 81.5* | 41.4
O=C(O)c1ccc(N=Nc2c(O)ccc3ncccc23)cc1 | i | 61.9* | -1.3 | 1.9 | 27.2
Cc1cccc(NC(=O)c2ccccc2SCc2ccc(F)cc2)n1 | . | . | -0.3 | 59.9* | .
O=C(COc1ccccc1[N+](=O)[O-])NCC1COc2ccccc2O1 (centres undefined) | . | 17.0 | -0.3 | 30.1* | .
COc1ccc(NC(C)=O)cc1NC(=O)C1CCCN1C(=O)c1cccs1 (centres undefined) | . | -2.2 | -0.6 | 48.1* | .
COc1ccc(-c2cc3nc(C)c(CCC(=O)N4CCN(c5ccccn5)CC4)c(C)n3n2)c(OC)c1 | + | -13.0 | -1.3 | 1.9 | 17.5
CCOc1ccc(OCC)c(NC(=O)C2CCCN(S(=O)(=O)c3c(C)noc3C)C2)c1 (centres undefined) | i | 12.0 | -4.9 | 32.6* | 12.1
Cc1cccc(NC(=S)NNC(=O)c2ccco2)c1 | i | 7.3 | . | 0.7 | -10.3
O=C(NCC1CCCO1)C(c1cccs1)N(C(=O)c1ccc(CN2CCOCC2)o1)c1ccc(Cl)cc1 (centres undefined) | i | . | 0.7 | -3.9 | 9.9
Cc1oc(-c2ccccc2Cl)nc1CS(=O)CC(=O)NCc1ccco1 (centres undefined) | i | 22.1 | -1.1 | . | 10.4
Cn1cc(S(=O)(=O)c2ccccc2)c(=O)c2cc(F)c(N3CCOCC3)cc21 | i | -1.9 | -0.6 | 5.8 | 23.3
COc1ccc(O)c(C2=Nc3ccccc3N=C(c3ccco3)C2)c1 | i | 53.0* | -0.3 | -0.8 | 15.4
COCCNC(=O)c1ccc(S(=O)(=O)N2CCCc3ccccc32)cc1 | i | . | 0.4 | 59.0* | 8.8
COCC#Cc1ccc2c(c1)O[C@@H](CN(C)C(C)=O)[C@@H](C)CN([C@H](C)CO)S2(=O)=O | . | -7.5 | . | . | .
CCN1CCN(C(c2cc(OC)ccc2OC)c2nnnn2Cc2ccccc2)CC1 (centres undefined) | i | -5.2 | -0.6 | 53.9* | 16.3
O=C(c1ccc(N2CCCC2=O)cc1)N1CCN(c2ccccc2O)CC1 | . | 6.7 | -0.5 | 1.5 | .
COc1cc(NC(=O)C2CC(=O)N(CCc3ccccc3)C2)cc(OC)c1 (centres undefined) | i | 1.2 | -2.8 | 4.1 | 11.7
SMILES | Rce1 inh | ARNT-TACC3 inh | CAL PDZ FP-1 | CAL PDZ FP-2 | AI-2 QS modul
COc1cc([N+](=O)[O-])ccc1NC(=O)COC(=O)C=C(C)C | i | 3.4 | -1.4 | 4.1 | -22.6
O=C(N/N=C/c1cc(Cl)cc([N+](=O)[O-])c1O)c1cccc(S(=O)(=O)N2CCOCC2)c1 | . | 70.6* | -0.5 | -2.0 | .
COc1cc(-c2nc3ccccn3c2/N=C/c2ccccc2)ccc1O | + | 10.3 | -1.7 | -0.8 | 2.4
Cc1cc(C)cc(N(C(C)C(=O)NCc2ccc3c(c2)OCO3)S(C)(=O)=O)c1 (centres undefined) | i | . | 0.7 | -3.1 | 20.5
O=c1c2cc(Br)ccc2nc(-c2cccc(C(F)(F)F)c2)n1O | i | 8.1 | -0.6 | -0.1 | 34.7
CN(Cc1c(F)cccc1Cl)C(=O)C1CC(=O)N(CCc2ccccc2)C1 (centres undefined) | i | -3.4 | 5.0 | 78.2* | 22.9
C/C(=N\O)C1CC(CC(=O)O)C1(C)C (centres undefined) | i | -14.0 | 7.9 | 42.8* | -13.5
